Efflux pump inh: inhibitors of Candida antifungal efflux pumps expressed in yeast | S. cerevisiae Candida pump triplex, Nile Red efflux | inhibition, % at 10 µM | actives 0.44% (n = 330,000) | AID 485275;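 active = plate passing quality check with inhibition over a set limit, or well fluorescence over plate mean plus 4 SD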;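 also: Nile Red retained in pooled yeast measured as flow cytometry median fluorescence; 0% = buffer negative control and 100% = Enniatin B positive control; higher means more Nile Red kept so more efflux inhibition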
SR-BI DiI inh: inhibitors of mouse SR-BI mediated HDL lipid uptake. Q61009. ldlA[mSR-BI] CHO cells, DiI-HDL uptake fluorescence, 3 h. inhibition, % at 12.5 µM. actives 0.96% (n = 320,000). AID 488896;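 active = mean replicate inhibition of at least 70% and a set share of replicates each scoring 70 or more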;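 also: 0% = median of neutral control wells and 100% = median of positive control wells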
Target sequence (Q61009 whole entry, looked up): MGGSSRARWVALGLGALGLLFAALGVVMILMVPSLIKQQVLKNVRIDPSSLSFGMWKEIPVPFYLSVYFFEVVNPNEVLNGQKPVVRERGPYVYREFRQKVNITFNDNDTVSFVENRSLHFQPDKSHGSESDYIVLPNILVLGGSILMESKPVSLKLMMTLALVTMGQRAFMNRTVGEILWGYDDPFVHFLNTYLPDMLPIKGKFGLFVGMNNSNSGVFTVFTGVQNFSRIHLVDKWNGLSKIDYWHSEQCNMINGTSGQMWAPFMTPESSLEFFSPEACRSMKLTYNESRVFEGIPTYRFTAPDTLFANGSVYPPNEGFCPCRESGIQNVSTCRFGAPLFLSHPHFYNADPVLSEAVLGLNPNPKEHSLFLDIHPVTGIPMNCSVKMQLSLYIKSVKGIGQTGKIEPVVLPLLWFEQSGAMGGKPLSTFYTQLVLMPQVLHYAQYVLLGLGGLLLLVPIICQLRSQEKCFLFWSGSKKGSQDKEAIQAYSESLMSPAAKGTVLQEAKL
FN deposition inh: fibronectin deposition inhibition | AH1F fibroblasts, Alexa488-fibronectin deposition fluorescence, overnight | inhibition, % at 12.6 µM | actives 0.086% (n = 350,000);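 active = mean inhibition across replicates of 30% or more, regardless of how many single replicates reach that level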;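 also: positive control wells lacked labelled fibronectin entirely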
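material = AH1F fibroblast monolayer depositing Alexa488-labelled fibronectin into matrix | amount = 10000 AH1F cells/well | buffer or medium = DMEM plus 2% serum, read in PBS | incubation = 1 h cell adhesion before compound, then overnight fibronectin incubation | detection = fluorescence at 485 nm excitation, 525 nm emission | evaluation = percent inhibition as loss of matrix-bound fibronectin fluorescence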
SR-BI DiI-HDL act: SR-BI HDL lipid transfer activation. CHO ldlA[mSR-BI] cells, DiI-HDL uptake fluorescence, 3 h; 100 = double the neutral-control signal. activation, % at 12.5 µM. actives 0.096% (n = 320,000);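 active = mean replicate activation of at least 60% and every replicate at or above 60%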;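 also: 0% = median plate neutral-control signal and 100% = twice that signal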
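Material: SR-BI-overexpressing, LDLR-lacking CHO cells | Dosing: Single compound concentration, delivered by pin transfer | Probe or stimulus: Labelled HDL, 10 µg/mL | Signal: Bottom-read cell fluorescence after medium removal, ex 550/em 595 nm | Schedule: 3 h, 37 °C | Evaluation: HDL uptake via cellular fluorescence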
CaV13 ICDI inh: Primary screen for inhibitors of IQ motif and Ca2+-dependent inactivation inhibitor domain binding in CACNA1D, Förster resonance energy transfer in living cells, …; HEK cells, CFP/YFP FRET ICDI-IQ, plate reader, 10 min; percent FRET-ratio fall versus neutral wells; inhibition, % at 12.3 µM; actives 0.098% (n = 340,000); AID 743397;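 active = mean replicate inhibition of at least 30% and at least 1% of replicates passing that level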;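 also: 0% = median of the neutral control wells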
Cmpd fluor yeast: compound fluorescence in yeast efflux pump counter-screen | actives 4% (n = 1,700) | fluorescence ratio to DMSO, % at 10 µM | S. cerevisiae AD/pABC3, flow cytometry | shares compounds with Efflux pump inh | AID 588517;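 active = fluorescence ratio to DMSO above its plate's cutoff, the plate mean ratio plus 5 SD, cut at about 210% in these data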;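 also: unstained yeast with no Nile Red so the signal is compound autofluorescence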
Mdr1 pump inh: Candida Mdr1 efflux pump inhibition; actives 1% (n = 1,700); shares compounds with Efflux pump inh; S. cerevisiae AD/CaMDR1, Nile Red efflux, flow cytometry; inhibition, % at 10 µM; in the data active = inhibition above about 26%;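 also: 0% = DMSO vehicle and 100% = reference inhibitor; higher means more Nile Red retained so more efflux inhibition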
CaCdr2 efflux inh: Candida Cdr2 efflux pump inhibition | shares compounds with Efflux pump inh | S. cerevisiae AD/CaCDR2, Nile Red retention, flow cytometry | Nile Red retention ratio vs DMSO, % at 10 µM | actives 4% (n = 1,700) | AID 588520; in the data active = Nile Red retention ratio vs DMSO above about 190%;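 also: higher ratio means more blocking of Cdr2 efflux of the dye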
CaCdr1 efflux inh: inhibitors of Candida albicans Cdr1 efflux pump; shares compounds with Efflux pump inh; S. cerevisiae AD/CaCDR1, Nile Red efflux, flow cytometry; inhibition, % at 10 µM; actives 1% (n = 1,700); AID 588522;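 active = inhibition above the screen-wide mean plus twice its standard deviation, cut at about 32% in these data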
Active calls of the source: *; . = no result shown. Compounds with a hit are over-represented: about 1.2% of the library has one in this group of screens.

SMILES | Efflux pump inh | SR-BI DiI inh | FN deposition inh | SR-BI DiI-HDL act | CaV13 ICDI inh | others
O=C(Nc1cc(Br)ccc1O)c1cc(-c2ccc3c(c2)OCO3)on1 | 0.5 | -10.1 | -16.6 | 10.1 | -7.2
COc1cc(/C=C(\C#N)C(=O)Nc2cccc3ncccc23)cc(OC)c1OC | 3.4* | 45.9 | 10.5 | -45.9 | 0.5 | Cmpd fluor yeast=98.3;Mdr1 pump inh=-0.2;CaCdr2 efflux inh=118.0;CaCdr1 efflux inh=0.0
O=[N+]([O-])c1c(Nc2ccccc2)ccc2nonc12 | 0.0 | 4.2 | 8.2 | -4.2 | -4.3
C/C(=N\NC(=O)c1c(Br)c(C)nn1C)c1ccc(NC(=O)C(C)Oc2ccc(Cl)cc2C)cc1 (configuration not stated) | 0.0 | 76.2* | . | -76.2 | .
O=C(CCc1ccccc1)NC(=S)Nc1ccc(S(=O)(=O)N2CCOCC2)cc1 | 8.0* | -10.3 | -1.2 | 10.3 | -4.5 | Cmpd fluor yeast=104.0;Mdr1 pump inh=-0.1;CaCdr2 efflux inh=98.7;CaCdr1 efflux inh=-0.1
CCOC(=O)C1(C(F)(F)F)N=C(c2cccnc2)OC(N2CCCCC2)=N1 (configuration not stated) | 5.5* | 6.9 | 3.7 | -6.9 | -4.3 | Cmpd fluor yeast=104.5;Mdr1 pump inh=0.0;CaCdr2 efflux inh=116.5;CaCdr1 efflux inh=0.1
COc1ccc(NC(=O)Nc2cccc3c2O[C@H](CN(C)C(=O)NC2CCCCC2)[C@@H](C)CN([C@H](C)CO)C3=O)cc1 | 0.2 | -2.8 | -2.2 | 2.8 | -10.4 | Cmpd fluor yeast=102.2;Mdr1 pump inh=-0.2;CaCdr2 efflux inh=118.5;CaCdr1 efflux inh=0.1
CC1=NN(C(=O)c2ccccc2Cl)C(O)(c2ccccc2)C1 (configuration not stated) | -0.1 | -12.7 | 0.8 | 12.7 | -3.1
COc1cccc(S(=O)(=O)Nc2ccc3c(c2)[C@@H]2C[C@H](CC(=O)NCc4cccc(F)c4)O[C@H](CO)[C@@H]2O3)c1 | . | . | 7.1 | . | .
COc1cc(C(=O)Nc2cccc(-n3cnnn3)c2)cc(OC)c1OC | -0.4 | 76.8* | -14.7 | -76.8 | -3.2
Cc1cc2oc(=O)c(CC(=O)NCCCN(C)C)c(C)c2c2occ(C(C)(C)C)c12 | 0.9* | . | . | . | . | Cmpd fluor yeast=107.8;Mdr1 pump inh=-0.2;CaCdr2 efflux inh=89.3;CaCdr1 efflux inh=0.0
CCN(CCO)Cc1csc2ccc(C(C)(C)C)cc12 | 0.1 | 60.5 | . | -60.5 | -7.8
COc1ccc(/C=C/c2ccc3ccccc3[n+]2C)cc1OC | 1.1* | -5.5 | . | 5.5 | . | Cmpd fluor yeast=226.8;Mdr1 pump inh=1.9;CaCdr2 efflux inh=111.6;CaCdr1 efflux inh=1.5
CNC(=S)N(CCc1cccc(C)c1)Cc1cc2cc(OC)c(OC)cc2[nH]c1=O | 1.7* | -15.9 | 5.3 | 15.8 | -3.0 | Cmpd fluor yeast=106.2;Mdr1 pump inh=-0.1;CaCdr2 efflux inh=93.5;CaCdr1 efflux inh=0.2
Cc1ccccc1NC(=S)NCc1ccccc1 | 8.9* | 18.2 | -3.8 | -18.2 | -14.6 | Cmpd fluor yeast=94.8;Mdr1 pump inh=-0.2;CaCdr2 efflux inh=111.6;CaCdr1 efflux inh=-0.1
CC(C)(CNC(=O)/C=C/c1ccc(F)cc1)CNC(=O)/C=C/c1ccc(F)cc1 | 12.6* | 53.3 | . | -53.3 | -7.4 | Cmpd fluor yeast=105.8;Mdr1 pump inh=-0.3;CaCdr2 efflux inh=102.9;CaCdr1 efflux inh=-0.1
C[C@@H]1CN([C@H](C)CO)C(=O)c2cc(NS(=O)(=O)c3ccccc3)ccc2O[C@@H](C)CCCCO[C@@H]1CN(C)C(=O)c1ccccc1 | . | . | -2.2 | . | .
COc1cc(C(=O)N2CCN(c3cc(Cl)ccc3Cl)CC2)cc(OC)c1OC | 0.6* | 28.8 | -7.8 | -28.8 | -6.8 | Cmpd fluor yeast=101.4;Mdr1 pump inh=-0.1;CaCdr2 efflux inh=91.4;CaCdr1 efflux inh=-0.1
CC(C)Cc1nnc(NS(=O)(=O)Cc2ccccc2)s1 | 9.0* | -24.5 | 9.0 | 24.5 | -4.1 | Cmpd fluor yeast=107.9;Mdr1 pump inh=-0.3;CaCdr2 efflux inh=106.0;CaCdr1 efflux inh=0.0
COc1ccc(C2/C=C\CN(S(=O)(=O)/C=C/c3ccccc3)CC(=O)N2Cc2ccc(F)cc2)cc1 (configuration not stated) | -0.1 | 50.4 | 4.0 | -50.4 | -11.4
O=C(CSc1nnc(Cc2cccs2)n1Cc1ccco1)Nc1cc(Cl)cc(Cl)c1 | 0.1 | . | 5.1 | . | -5.5 | Cmpd fluor yeast=114.1;Mdr1 pump inh=-0.1;CaCdr2 efflux inh=118.2;CaCdr1 efflux inh=0.0
O=C1CNC[C@@H]2[C@H](c3ccc(-c4ccccc4F)cc3)[C@@H](CO)N12 | . | . | 3.8 | . | .
Cc1ccc(-n2nc3c(=O)n(CC(=O)NCCc4ccccc4C)nc(C)c3c2C)cc1 | 4.2* | 11.1 | -2.5 | -11.1 | -2.3 | Cmpd fluor yeast=105.6;Mdr1 pump inh=0.0;CaCdr2 efflux inh=102.2;CaCdr1 efflux inh=0.0
Cc1cccc(N2CCN(C(=O)c3ccc(NS(=O)(=O)c4c(C)noc4C)cc3)CC2)c1C | 0.5* | 15.7 | 2.6 | -15.7 | -5.3 | Cmpd fluor yeast=97.2;Mdr1 pump inh=0.0;CaCdr2 efflux inh=110.2;CaCdr1 efflux inh=0.0
CC(C)NC(=O)N[C@H]1CC[C@@H](CC(=O)NCCN2CCCC2)O[C@H]1CO | . | . | 4.2 | . | .
SMILES | Efflux pump inh | SR-BI DiI inh | FN deposition inh | SR-BI DiI-HDL act | CaV13 ICDI inh | others
Cc1cc(NC(=O)CCC(=O)N(c2cccnc2)C(C(=O)NC2CCCC2)c2ccccc2)no1 (configuration not stated) | 0.1 | -2.7 | . | 2.7 | -1.0 | Cmpd fluor yeast=222.7;Mdr1 pump inh=3.4;CaCdr2 efflux inh=109.4;CaCdr1 efflux inh=0.2
CN1CCN(C2=CC3=CC(=C(C#N)C#N)CCC3CC2)CC1 (configuration not stated) | . | 29.2 | . | -29.2 | . | Cmpd fluor yeast=160.8;Mdr1 pump inh=0.3;CaCdr2 efflux inh=242.9*;CaCdr1 efflux inh=0.0
O=C(CCC(=O)OCCCC(F)(F)C(F)(F)F)NC1CCCCC1 | 1.4* | -15.0 | . | 15.0 | -3.6 | Cmpd fluor yeast=81.2;Mdr1 pump inh=-0.2;CaCdr2 efflux inh=91.1;CaCdr1 efflux inh=-0.3
O=C(Nc1ccccc1N1CCN(C(=O)c2ccccc2)CC1)c1cccc(Cl)c1 | 0.2 | . | -4.0 | . | -5.0
Cc1ccc(S(=O)(=O)N(C)C[C@@H]2OCCCC[C@H](C)Oc3ccc(NC(=O)NC(C)C)cc3C(=O)N([C@H](C)CO)C[C@H]2C)cc1 | . | . | 0.5 | . | .
Cc1ccccc1C(=O)Nc1ccccc1 | 0.0 | -4.4 | . | 4.4 | -4.8
Nc1cc(Nc2ccccc2)c2nonc2c1[N+](=O)[O-] | 1.4* | -12.3 | -3.1 | 12.3 | -3.2 | Cmpd fluor yeast=105.0;Mdr1 pump inh=0.0;CaCdr2 efflux inh=93.0;CaCdr1 efflux inh=-0.3
O=C(O)c1ccccc1N/C=C\[N+](=O)[O-] | 0.7* | -0.5 | 1.3 | 0.5 | -2.7 | Cmpd fluor yeast=96.6;Mdr1 pump inh=0.0;CaCdr2 efflux inh=97.7;CaCdr1 efflux inh=-0.1
CN(C)c1ccc(-c2nc3ccccn3c2/N=C/c2ccc(Br)cc2)cc1 | 0.0 | 100.9* | 3.7 | -100.9 | -3.3
O=c1c2ccc(F)cc2sn1-c1ccccc1 | . | . | . | . | -6.3
Cc1cc(C(=O)NNS(=O)(=O)c2ccc(C(C)(C)C)cc2)nn1C(C)(C)C | 0.6* | -2.9 | 1.1 | 2.9 | 0.0 | Cmpd fluor yeast=101.1;Mdr1 pump inh=-0.2;CaCdr2 efflux inh=108.3;CaCdr1 efflux inh=-0.1
COc1ccc(C=C(c2ccc(OC)cc2)c2ccc(OC)cc2)cc1 | -0.1 | 71.8* | . | -71.8 | -4.9
C[C@@H]1CN([C@@H](C)CO)S(=O)(=O)c2ccc(C#Cc3ccccn3)cc2O[C@H]1CN(C)Cc1ccccc1 | . | . | -2.7 | . | .
C/C(=N\Nc1cc(Cl)nc(C)n1)c1ccccc1 | 0.2 | 20.4 | 7.9 | -20.4 | -3.7
O=C(NCCCC1CCCC1)C1CCC(=O)N(Cc2cccc(F)c2)C1 (configuration not stated) | 0.0 | 9.0 | 2.9 | -9.0 | -10.2
CC(C)=CC(=O)OCc1csc(CC(=O)Nc2ccccc2C)n1 | 0.1 | -5.1 | 0.8 | 5.1 | -2.6
